Data from ChEMBL document CHEMBL1641522 (Bioorg Med Chem, 2011).
Activity calls are given as the source filed them. The rule behind the calls is not given here.

Assays:
Tubulin = Tubulin (Sus scrofa, UniProt P02554+P02550); assay: Binding affinity to porcine tubulin after 1 hr by spectrofluorometric analysis; assay type: protein assay
Outline: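 Purified porcine tubulin (0.5 µM) in MES buffer pH 6.8 at 37 °C, titrated with compound. Kd derived from the quenching titration.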

Tubulin (Sus scrofa) [1] = molecular target: T1, Tubulin (Sus scrofa) (UniProt P02554+P02550); assay: Ratio of compound Kd to plinabulin Kd for porcine tubulin; assay type: protein assay
T1 sequence (P02550 whole entry, looked up): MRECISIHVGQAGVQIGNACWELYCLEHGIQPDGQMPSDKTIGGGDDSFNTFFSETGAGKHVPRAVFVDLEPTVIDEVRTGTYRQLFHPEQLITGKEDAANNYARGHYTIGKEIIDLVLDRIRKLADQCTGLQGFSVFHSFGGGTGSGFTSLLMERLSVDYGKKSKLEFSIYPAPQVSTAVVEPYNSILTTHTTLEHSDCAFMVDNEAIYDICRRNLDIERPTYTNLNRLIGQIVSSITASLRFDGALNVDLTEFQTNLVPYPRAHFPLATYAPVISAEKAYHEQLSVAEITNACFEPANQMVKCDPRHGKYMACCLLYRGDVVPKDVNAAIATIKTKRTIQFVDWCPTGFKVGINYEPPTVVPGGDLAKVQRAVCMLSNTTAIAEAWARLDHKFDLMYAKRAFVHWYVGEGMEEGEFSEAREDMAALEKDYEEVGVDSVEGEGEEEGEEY
T1 sequence (P02554 whole entry, looked up): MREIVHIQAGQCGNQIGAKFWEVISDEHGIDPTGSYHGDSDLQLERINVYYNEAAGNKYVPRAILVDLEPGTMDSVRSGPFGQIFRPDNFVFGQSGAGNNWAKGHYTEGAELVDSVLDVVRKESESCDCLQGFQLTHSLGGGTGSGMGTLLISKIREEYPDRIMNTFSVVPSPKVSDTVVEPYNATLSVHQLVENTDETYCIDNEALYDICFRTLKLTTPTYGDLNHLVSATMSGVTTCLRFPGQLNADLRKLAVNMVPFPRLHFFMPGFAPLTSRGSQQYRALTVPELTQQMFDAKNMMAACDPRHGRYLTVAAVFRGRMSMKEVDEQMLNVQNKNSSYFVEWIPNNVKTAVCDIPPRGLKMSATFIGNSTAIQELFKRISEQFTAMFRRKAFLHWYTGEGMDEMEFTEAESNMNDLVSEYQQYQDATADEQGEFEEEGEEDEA

HT-29 [2] = assay: Cytotoxicity against human HT-29 cells after 72 hrs by XTT/PMS method; assay type: functional, cell-based; conditions: HT-29, 72 h
Outline: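 HT-29 colorectal adenocarcinoma cells in McCoy's 5A with 10% FBS, seeded at 5000 cells/well the day before. DMSO stocks serially diluted to 20 µM–2 pM final, exposed 72 h. XTT 0.1 mg/mL with 25 µM PMS added for 1 h. Formazan read at 492 nm, corrected at 690 nm. IC50 from triplicate experiments.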

HT-29 [3] = assay: Ratio of compound IC50 to plinabulin IC50 for human HT-29 cells; assay type: functional
Tubulin (Sus scrofa) [4] = molecular target: T1, Tubulin (Sus scrofa); assay: Binding affinity to porcine tubulin at 2 uM incubated for 30 mins by SDS-PAGE analysis; assay type: protein assay
Outline: (§1)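 Tubulin (2 µM) in MES buffer pH 6.8 with 1 mM GTP and 2% DMSO, incubated with compound 30 min at 37 °C. Irradiated at 365 nm, 10 cm, on ice, 0–30 s. Separated by 10% SDS–PAGE and blotted to PVDF. Labelled tubulin detected with streptavidin–HRP/ECL chemiluminescence.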

Tubulin (Sus scrofa) [5] = molecular target: T1, Tubulin (Sus scrofa); assay: Binding affinity to porcine tubulin at 2 uM incubated for 30 mins followed by UV irradiation at 365 nm at distance of 10 cm on ice by SDS-PAGE analysis; assay type: protein assay; conditions: TDE = time-dependent effect; outline: as §1
Tubulin (Sus scrofa) [6] = molecular target: T1, Tubulin (Sus scrofa); assay: Binding affinity to porcine tubulin incubated for 30 mins followed by UV irradiation at 365 nm for 30 seconds at distance of 10 cm on ice by SDS-PAGE analysis; assay type: protein assay; outline: as §1
Tubulin (Sus scrofa) [7] = molecular target: T1, Tubulin (Sus scrofa); assay: Binding affinity to porcine tubulin at 2 uM incubated for 30 mins followed by UV irradiation at 365 nm at distance of 10 cm on ice by SDS-PAGE analysis in presence of plinabulin; assay type: protein assay
Outline: (§2)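 Competition labelling. […] Probe (2 µM, 2% DMSO final) was then added for 30 min at 37 °C. Irradiated at 365 nm, 10 cm, on ice for 30 s. Read by 10% SDS–PAGE and streptavidin–HRP/ECL blot.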

Tubulin (Sus scrofa) [8] = molecular target: T1, Tubulin (Sus scrofa); assay: Binding affinity to porcine tubulin at 2 uM incubated for 30 mins followed by UV irradiation at 365 nm at distance of 10 cm on ice by SDS-PAGE analysis in presence of colchicine; assay type: protein assay; outline: as §2
Tubulin (Sus scrofa) [9] = molecular target: T1, Tubulin (Sus scrofa); assay: Binding affinity to porcine tubulin at 2 uM incubated for 30 mins followed by UV irradiation at 365 nm at distance of 10 cm on ice by SDS-PAGE analysis in presence of D-biotin; assay type: protein assay; outline: as §2

Compound	Kd (Tubulin) [nM]	Ratio (Tubulin (Sus scrofa) [1])	IC50 (HT-29 [2]) [nM]	Ratio IC50 (HT-29 [3])	Activity (Tubulin (Sus scrofa) [4])	Activity (Tubulin (Sus scrofa) [5])	Activity (Tubulin (Sus scrofa) [6])	Activity (Tubulin (Sus scrofa) [7])	Activity (Tubulin (Sus scrofa) [8])	Activity (Tubulin (Sus scrofa) [9])
CC(C)(Cc1cn(CCCNC(=O)CCCCCNC(=O)CCCCCNC(=O)CCCC[C@@H]2SC[C@@H]3NC(=O)N[C@@H]32)nn1)c1ocnc1/C=c1\[nH]c(=O)/c(=C/c2cccc(C(=O)c3ccccc3)c2)[nH]c1=O (stereo in doubt)	17900	17	9790	725	inactive	tde	Dose-dependent effect	inactive	inactive	inactive
CC(C)(C)c1[nH]cnc1/C=c1\[nH]c(=O)/c(=C/c2ccccc2)[nH]c1=O [PLINABULIN]			13.5							
COc1cc2c(c(OC)c1OC)-c1ccc(OC)c(=O)cc1[C@@H](NC(C)=O)CC2 [COLCHICINE]			16.6							
